FXIIa inh – inhibitors of human coagulation factor XIIa; purified FXIIa, Boc-QGR-AMC fluorogenic substrate, 2 h; inhibition, % at 5 µM; 220,000 compounds, 0.3% hits; AID 800; in the data active means inhibition above about 40%;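 further: 0% = enzyme with no compound and 100% = blank without enzyme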
Target sequence (P00748 20-372 limits assumed): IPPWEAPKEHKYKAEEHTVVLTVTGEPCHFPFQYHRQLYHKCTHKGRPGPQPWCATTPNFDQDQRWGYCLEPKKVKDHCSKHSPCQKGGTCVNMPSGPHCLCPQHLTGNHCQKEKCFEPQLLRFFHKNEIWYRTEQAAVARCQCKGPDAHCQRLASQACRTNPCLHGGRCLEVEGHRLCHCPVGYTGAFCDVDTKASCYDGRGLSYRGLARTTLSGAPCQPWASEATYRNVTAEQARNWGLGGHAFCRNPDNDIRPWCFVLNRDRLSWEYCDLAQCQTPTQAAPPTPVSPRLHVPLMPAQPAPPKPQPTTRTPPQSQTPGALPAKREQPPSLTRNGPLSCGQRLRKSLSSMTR
Target sequence (P00748 373-615 limits assumed): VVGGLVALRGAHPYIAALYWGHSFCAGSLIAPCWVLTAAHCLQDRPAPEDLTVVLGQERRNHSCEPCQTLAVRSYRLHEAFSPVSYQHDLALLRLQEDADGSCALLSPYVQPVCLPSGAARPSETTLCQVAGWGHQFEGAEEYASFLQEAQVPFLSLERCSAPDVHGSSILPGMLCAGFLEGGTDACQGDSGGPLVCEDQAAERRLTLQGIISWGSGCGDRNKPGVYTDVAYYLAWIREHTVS
AHR act – activators of human aryl hydrocarbon receptor; activation, % at 5 µM; P35869; AHR-responsive luciferase reporter cells, luminescence; 320,000 compounds, 2.5% hits; in the data active means activation above about 47%;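 further: 0% = vehicle wells and 100% = reference agonist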
Thrombin inh – blocks human thrombin protease activity; P00734; alpha-thrombin, Boc-VPR-AMC fluorogenic substrate cleavage; inhibition, % at 5 µM; 220,000 compounds, 0.26% hits; AID 1046;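 active means inhibition at or above 40%; inactive means inhibition below 40%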;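 further: 0% = enzyme with no compound and 100% = wells without enzyme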
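Test system: human alpha-thrombin; medium: pH 7.5 Tris-saline with Tween 20; times: reaction at room temperature; signal: AMC fluorescence at 355 nm excitation and 460 nm emission; also added: Boc-VPR-AMC substrate, 15 µM final; dosing: one concentration per compound, 5 µM, with 0.2% DMSO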
STAT3 activator – STAT3 signaling activation; U3A cells, IL-6 STAT3-luciferase reporter, luminescence; 100% = signal with IL-6 EC80 alone; activation (% of control), % at 5.6 µM; 190,000 compounds, 0.91% hits; AID 871;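 active means activation above the screen-wide mean of compound activation plus 3 SD, cut at about 130% in these data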;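 further: 0% = background luminescence of wells with medium and substrate only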
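Test system: human U3A cells carrying STAT3-luciferase construct; control set: IL-6-only wells as 100% reference; timing: compound pre-incubation 1 h before IL-6, then 6 h stimulation at 37 °C; also added: IL-6 stimulus at 33 ng/mL final; evaluation: % activation versus median of IL-6-stimulated wells; detection: reporter luminescence signal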
hK5 inh – blocks human kallikrein 5 protease activity; Q9Y337; inhibition, % at 5 µM; AID 873; 210,000 compounds, 0.59% hits; recombinant hK5, fluorogenic AMC substrate cleavage;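 active means inhibition of 40% or more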;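 further: 0% = enzyme controls without compound and 100% = no-enzyme blanks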
FXIa inh – blocks human coagulation factor XIa protease activity. P03951. purified FXIa, Boc-Glu-Ala-Arg-AMC fluorogenic substrate. inhibition, % at 5 µM. 220,000 compounds, 0.14% hits. AID 798;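 active means inhibition of at least 40%; inactive means inhibition below 40%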;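 further: fluorescence of freed AMC excited at 355 nm; 0% = enzyme without compound and 100% = no enzyme blank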
Active calls of the source: *; / = not tested or not shown. Compounds with a hit are over-represented: about 3.5% of the library has one in this group of screens.

SMILES	FXIIa inh	AHR act	Thrombin inh	STAT3 activator	hK5 inh	FXIa inh
CC(=O)N(CCc1cccc(C)c1)Cc1cc2ccc(C)cc2[nH]c1=O	/	9	/	/	/	/
O=C(Nc1ccc(F)cc1F)c1csc(-c2ccncc2)n1	17	51*	12	91	17	17
C#CCOCCOCCOCCNc1nc(N2CCN(C(=O)Cn3cc(CCCCN)nn3)CC2)nc(N2CCN(C(=O)[C@H](C)n3cc(CCCN=C(N)N)nn3)CC2)n1	7	/	38	99	1	-6
C[C@@H](NC(=O)C(=O)c1c[nH]c2ccccc12)c1ccccc1	/	7	/	/	/	/
COc1ccccc1NC(=O)c1ccccc1NC(=O)c1cc(Cl)ccc1NC(=O)c1ccco1	18	41	3	100	7	3
C=CCN(CC=C)C(=O)c1c(OC)cccc1OC	16	1	4	99	-8	7
O=C(N=Nc1c(O)[nH]c2ccccc12)c1cc(-c2cccs2)[nH]n1	6	84*	-1	/	3	5
COc1ccc(-c2ccccc2NC(=O)C2CCCN(Cc3ccc(C)o3)C2)cc1 (stereo unspecified)	/	7	/	/	/	/
Cc1cc(NC(=O)COc2ccccc2C)no1	12	-1	-6	93	2	-1
CC(C)(C)c1cc(C(=O)N/N=C/c2ccc(-c3ccccc3[N+](=O)[O-])o2)n[nH]1	/	50*	/	/	/	/
CC1CCC(NC(=O)C2c3ccccc3C(=O)N2Cc2cccs2)CC1 (stereo unspecified)	18	2	17	95	44*	4
O/N=C/c1cc(Br)cc(Br)c1OCc1ccccc1	4	64*	-3	92	-7	-4
CCCCNC(=O)CC(NS(=O)(=O)c1ccc(C)cc1)c1ccco1 (stereo unspecified)	14	0	1	91	0	10
CCN1CCn2c3c(c4cccc(C)c42)CCCC31 (stereo unspecified)	/	61*	/	/	/	/
COc1cccc(C(=O)NCC(=O)N/N=C/c2cn[nH]c2-c2ccccc2)c1	-1	19	-13	98	-3	-1
COc1ccc(OC)c(CNc2ccc([N+](=O)[O-])cc2C)c1	100*	12	-4	88	0	5
CC(=O)c1sc(N/N=C\c2ccc(N(C)C)cc2)nc1C	/	57*	/	/	/	/
O=C(c1ccccc1-c1nc(-c2ccc(F)cc2)no1)N1CCCC1	-1	50*	-1	105	-4	-11
Cc1cc(C)n(C(=O)CNc2ccccc2Cl)n1	20	-1	0	86	2	7
CCc1cc2ccc(OC)cc2nc1SCC(=O)NNC(C)=O	4	13	-2	96	-3	-4
O=C(Nc1nc2ccccc2s1)Nc1ccc(F)cc1F	/	71*	/	/	/	/
COc1ccc(S(=O)(=O)N2CCOCC2)cc1NC(=O)CSc1n[nH]c(C(C)C)n1	6	0	-1	102	0	-1
O=S1(=O)C=C(Sc2nnc(-c3ccccc3)o2)c2ccccc21	16	-6	-4	107	-7	8
COc1ccccc1C(=O)Nc1cccc2cccnc12	/	78*	/	/	/	/
Cc1ccc(CNC(=O)c2ccc(Cn3nc(C)c(Cl)c3C)o2)cc1	3	1	-8	106	-7	-6
SMILES	FXIIa inh	AHR act	Thrombin inh	STAT3 activator	hK5 inh	FXIa inh
C#CCOCCOCCOCCNc1nc(N2CCN(C(=O)[C@H](CCCCN)n3cc(C(N)CO)nn3)CC2)nc(N2CCN(C(=O)[C@H](CCC(=O)O)n3cc(C(N)[C@H](C)CC)nn3)CC2)n1 (stereo partly specified)	15	6	4	/	6	2
COc1ccccc1NC(=O)CN1CC(=O)Nc2ccccc21	1	7	-11	134*	-9	-5
Cc1cc(C)c(C#N)c(Nc2ccc(F)cc2)n1	/	74*	/	/	/	/
C=CCn1c(O)c(N=NC(=S)Nc2ccccc2C)c2cc(S(=O)(=O)N3CCOCC3)ccc21	16	-4	4	94	-5	13
NS(=O)(=O)c1ccc(CCNC(=O)CSCC(=O)Nc2ccc(Cl)cc2)cc1	/	5	/	/	/	/
COc1ccc(C[C@H]2CN3C(=NC[C@@H]3Cc3ccc(O)cc3)N2C[C@H](C)NC(=O)c2ccc(C)c(Br)c2)cc1	7	5	-1	/	-1	-1
CNC(=O)/C(C#N)=C/c1cc(C)n(-c2ccc(N3CCOCC3)cc2)c1C	2	-2	-7	/	44*	-9
COCCn1c(=NC(=O)CCS(=O)(=O)c2ccccc2)sc2c(OC)ccc(OC)c21	/	51*	/	/	/	/
